# Reference: ChEMBL document CHEMBL2203081 (Bioorg Med Chem Lett, 2012)
# Activity calls are given as the source filed them. The rule behind the calls is not given here.
# Assays:
# [1] = biological target: T1, Serine/threonine-protein kinase D1 (Homo sapiens) (UniProt Q15139); assay: Inhibition of PRKD1 assessed as residual activity at 10 uM relative to control
# T1 sequence (whole entry): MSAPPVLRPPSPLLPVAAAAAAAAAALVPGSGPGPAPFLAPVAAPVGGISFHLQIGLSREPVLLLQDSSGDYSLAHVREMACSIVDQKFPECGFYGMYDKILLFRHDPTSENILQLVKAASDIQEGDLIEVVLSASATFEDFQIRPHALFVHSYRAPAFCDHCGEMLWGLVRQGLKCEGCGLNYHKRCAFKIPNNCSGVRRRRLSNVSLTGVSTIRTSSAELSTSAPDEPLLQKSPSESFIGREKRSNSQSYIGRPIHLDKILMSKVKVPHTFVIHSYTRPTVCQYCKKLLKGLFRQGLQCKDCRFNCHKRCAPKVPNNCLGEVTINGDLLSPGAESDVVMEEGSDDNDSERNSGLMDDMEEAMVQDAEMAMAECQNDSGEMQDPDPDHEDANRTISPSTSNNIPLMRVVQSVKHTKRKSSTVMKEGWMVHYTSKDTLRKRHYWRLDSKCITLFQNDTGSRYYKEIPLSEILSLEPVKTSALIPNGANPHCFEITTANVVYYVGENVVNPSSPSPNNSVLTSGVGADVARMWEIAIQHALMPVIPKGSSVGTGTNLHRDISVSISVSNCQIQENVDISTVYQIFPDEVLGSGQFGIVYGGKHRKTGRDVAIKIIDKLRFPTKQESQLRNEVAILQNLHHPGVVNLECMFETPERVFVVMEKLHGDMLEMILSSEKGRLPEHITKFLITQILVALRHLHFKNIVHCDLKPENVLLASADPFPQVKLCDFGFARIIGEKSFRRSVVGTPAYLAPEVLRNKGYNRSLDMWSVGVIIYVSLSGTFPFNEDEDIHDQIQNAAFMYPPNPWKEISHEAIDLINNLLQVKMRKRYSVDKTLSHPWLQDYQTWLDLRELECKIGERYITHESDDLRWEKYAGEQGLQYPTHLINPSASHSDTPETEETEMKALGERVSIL
# [2] = biological target: T2, Ephrin type-B receptor 2 (Homo sapiens) (UniProt P29323); assay: Inhibition of EPH-B2 assessed as residual activity at 1 uM
# T2 sequence (whole entry): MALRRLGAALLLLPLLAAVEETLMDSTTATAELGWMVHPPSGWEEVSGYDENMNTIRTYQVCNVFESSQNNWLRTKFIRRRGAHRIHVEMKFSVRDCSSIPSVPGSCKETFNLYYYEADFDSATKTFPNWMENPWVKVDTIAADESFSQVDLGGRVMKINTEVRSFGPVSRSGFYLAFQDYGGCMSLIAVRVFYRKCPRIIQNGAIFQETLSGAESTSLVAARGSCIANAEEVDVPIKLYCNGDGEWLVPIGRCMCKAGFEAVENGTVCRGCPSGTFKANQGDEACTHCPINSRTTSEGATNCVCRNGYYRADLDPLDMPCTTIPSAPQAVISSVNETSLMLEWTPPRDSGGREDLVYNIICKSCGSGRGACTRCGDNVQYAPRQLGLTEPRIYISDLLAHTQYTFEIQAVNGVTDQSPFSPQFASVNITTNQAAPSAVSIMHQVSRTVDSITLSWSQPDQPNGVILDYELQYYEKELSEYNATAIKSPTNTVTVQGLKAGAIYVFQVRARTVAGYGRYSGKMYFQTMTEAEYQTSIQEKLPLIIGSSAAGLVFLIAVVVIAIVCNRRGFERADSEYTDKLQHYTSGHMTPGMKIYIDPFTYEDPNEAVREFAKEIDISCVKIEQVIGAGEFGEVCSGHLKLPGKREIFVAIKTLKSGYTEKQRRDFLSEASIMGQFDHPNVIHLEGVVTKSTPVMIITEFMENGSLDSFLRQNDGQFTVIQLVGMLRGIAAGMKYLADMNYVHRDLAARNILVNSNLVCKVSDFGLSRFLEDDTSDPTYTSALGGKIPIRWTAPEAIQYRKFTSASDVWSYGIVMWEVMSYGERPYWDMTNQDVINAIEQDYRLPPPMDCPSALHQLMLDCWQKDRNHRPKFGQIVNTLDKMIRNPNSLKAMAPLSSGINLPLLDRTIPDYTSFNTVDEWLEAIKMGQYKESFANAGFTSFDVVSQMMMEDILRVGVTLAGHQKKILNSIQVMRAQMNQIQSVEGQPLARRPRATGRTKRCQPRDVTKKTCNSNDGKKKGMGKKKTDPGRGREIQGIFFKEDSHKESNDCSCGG
# Outline: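 Standard radioactivity-based enzymatic kinase assays on a 131-kinase panel run by the Dundee profiling service; residual kinase activity recorded.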
# [3] = biological target: Mitogen-activated protein kinase 14 (Homo sapiens) (UniProt Q16539); assay: Inhibition of p38a MAPK assessed as residual activity at 1 uM
# Chain of Mitogen-activated protein kinase 14 (Homo sapiens) (Q16539 whole entry): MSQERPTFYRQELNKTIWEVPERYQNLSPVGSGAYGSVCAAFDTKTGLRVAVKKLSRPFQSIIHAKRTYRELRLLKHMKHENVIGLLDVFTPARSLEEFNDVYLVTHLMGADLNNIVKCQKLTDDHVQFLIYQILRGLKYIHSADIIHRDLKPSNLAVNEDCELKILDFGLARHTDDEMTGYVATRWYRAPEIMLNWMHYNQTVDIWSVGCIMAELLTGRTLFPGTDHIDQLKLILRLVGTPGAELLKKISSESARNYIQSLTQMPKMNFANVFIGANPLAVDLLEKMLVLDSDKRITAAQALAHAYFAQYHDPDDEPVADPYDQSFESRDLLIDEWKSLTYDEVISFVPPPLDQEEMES
# [4] = biological target: Leucine-rich repeat serine/threonine-protein kinase 2 (Homo sapiens) (UniProt Q5S007); settings: 0.01 to 1 uM
# Chain of Leucine-rich repeat serine/threonine-protein kinase 2 (Homo sapiens) (Q5S007 whole entry): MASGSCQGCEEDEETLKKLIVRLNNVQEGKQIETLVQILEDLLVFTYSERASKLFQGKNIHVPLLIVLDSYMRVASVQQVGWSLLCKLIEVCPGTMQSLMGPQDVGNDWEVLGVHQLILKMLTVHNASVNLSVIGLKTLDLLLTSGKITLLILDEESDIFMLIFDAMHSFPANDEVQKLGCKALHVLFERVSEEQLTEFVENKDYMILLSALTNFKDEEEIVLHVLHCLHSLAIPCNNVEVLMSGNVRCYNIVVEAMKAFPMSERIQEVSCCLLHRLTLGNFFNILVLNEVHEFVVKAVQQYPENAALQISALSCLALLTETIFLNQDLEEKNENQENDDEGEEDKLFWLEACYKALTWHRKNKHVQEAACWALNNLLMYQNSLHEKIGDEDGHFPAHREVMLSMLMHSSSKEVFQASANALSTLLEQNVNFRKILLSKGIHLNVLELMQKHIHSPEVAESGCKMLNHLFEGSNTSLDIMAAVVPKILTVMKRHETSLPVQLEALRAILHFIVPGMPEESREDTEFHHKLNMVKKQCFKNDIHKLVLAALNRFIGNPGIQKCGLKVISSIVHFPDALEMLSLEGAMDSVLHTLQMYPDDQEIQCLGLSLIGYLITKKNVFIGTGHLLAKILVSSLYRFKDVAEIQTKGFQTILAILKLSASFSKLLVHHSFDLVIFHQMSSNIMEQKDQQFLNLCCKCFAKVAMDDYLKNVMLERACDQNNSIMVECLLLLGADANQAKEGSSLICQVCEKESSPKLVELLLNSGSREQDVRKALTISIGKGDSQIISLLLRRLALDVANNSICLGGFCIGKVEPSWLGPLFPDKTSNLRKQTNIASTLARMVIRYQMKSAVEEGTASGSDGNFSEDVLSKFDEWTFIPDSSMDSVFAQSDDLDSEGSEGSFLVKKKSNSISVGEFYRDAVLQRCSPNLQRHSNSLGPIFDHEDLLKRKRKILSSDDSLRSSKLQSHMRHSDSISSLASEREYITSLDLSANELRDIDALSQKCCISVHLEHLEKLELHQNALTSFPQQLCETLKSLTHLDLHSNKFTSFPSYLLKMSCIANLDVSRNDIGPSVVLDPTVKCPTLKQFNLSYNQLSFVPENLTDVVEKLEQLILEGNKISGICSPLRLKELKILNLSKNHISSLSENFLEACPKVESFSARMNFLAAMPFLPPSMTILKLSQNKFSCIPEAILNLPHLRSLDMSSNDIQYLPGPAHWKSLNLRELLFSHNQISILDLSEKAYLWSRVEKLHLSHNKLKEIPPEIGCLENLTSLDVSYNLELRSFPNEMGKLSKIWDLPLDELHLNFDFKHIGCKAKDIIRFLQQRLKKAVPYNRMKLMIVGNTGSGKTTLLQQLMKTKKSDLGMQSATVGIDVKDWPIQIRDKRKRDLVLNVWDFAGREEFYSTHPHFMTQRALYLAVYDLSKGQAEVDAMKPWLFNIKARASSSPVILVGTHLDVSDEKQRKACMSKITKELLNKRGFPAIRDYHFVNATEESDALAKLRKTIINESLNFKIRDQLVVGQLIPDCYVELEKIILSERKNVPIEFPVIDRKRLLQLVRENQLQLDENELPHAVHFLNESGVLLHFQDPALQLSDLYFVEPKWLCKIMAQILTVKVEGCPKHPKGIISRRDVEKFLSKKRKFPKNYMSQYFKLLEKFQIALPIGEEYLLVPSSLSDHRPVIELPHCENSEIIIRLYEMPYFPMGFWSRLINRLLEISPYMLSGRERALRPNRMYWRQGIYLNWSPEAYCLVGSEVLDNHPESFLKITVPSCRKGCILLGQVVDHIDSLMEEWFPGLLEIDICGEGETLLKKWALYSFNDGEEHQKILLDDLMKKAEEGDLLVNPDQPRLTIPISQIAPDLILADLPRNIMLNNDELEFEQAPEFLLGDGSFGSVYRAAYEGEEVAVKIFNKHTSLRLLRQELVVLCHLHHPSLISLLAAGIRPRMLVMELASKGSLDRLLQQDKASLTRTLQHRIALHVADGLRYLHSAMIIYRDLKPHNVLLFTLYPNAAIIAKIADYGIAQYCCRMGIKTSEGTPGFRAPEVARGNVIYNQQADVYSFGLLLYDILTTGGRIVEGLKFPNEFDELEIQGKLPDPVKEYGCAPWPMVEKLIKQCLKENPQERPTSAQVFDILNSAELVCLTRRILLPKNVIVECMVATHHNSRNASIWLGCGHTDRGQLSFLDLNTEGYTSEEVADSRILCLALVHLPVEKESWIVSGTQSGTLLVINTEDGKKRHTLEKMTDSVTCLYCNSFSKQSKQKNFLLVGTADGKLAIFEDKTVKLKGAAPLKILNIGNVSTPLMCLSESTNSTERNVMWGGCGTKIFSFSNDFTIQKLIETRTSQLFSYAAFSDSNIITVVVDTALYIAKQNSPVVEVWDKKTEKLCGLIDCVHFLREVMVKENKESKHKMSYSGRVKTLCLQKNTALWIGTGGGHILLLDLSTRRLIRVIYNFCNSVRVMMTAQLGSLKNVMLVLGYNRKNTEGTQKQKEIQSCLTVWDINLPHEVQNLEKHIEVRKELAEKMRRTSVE
# [5] = biological target: Epidermal growth factor receptor (Homo sapiens) (UniProt P04626+P00533+Q15303+P21860); assay: Inhibition of EGFR S752-I759del mutant assessed as residual activity at 10 uM relative to control; format: protein assay
# Outline: (§1)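 Competition kinase-binding assay (KINOMEscan) across a non-redundant panel of 329 kinases beyond the radiometric panel; residual binding expressed relative to control.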
# [6] = biological target: Tyrosine-protein kinase SYK (Homo sapiens) (UniProt P43405); assay: Inhibition of SYK assessed as residual activity at 1 uM
# [7] = biological target: Ribosomal protein S6 kinase alpha-5 (Homo sapiens) (UniProt O75582); assay: Inhibition of RPS6KA5 N-terminal domain 1 assessed as residual activity at 10 uM relative to control
# Chain of Ribosomal protein S6 kinase alpha-5 (Homo sapiens) (O75582 whole entry, looked up, the tested form may be a part): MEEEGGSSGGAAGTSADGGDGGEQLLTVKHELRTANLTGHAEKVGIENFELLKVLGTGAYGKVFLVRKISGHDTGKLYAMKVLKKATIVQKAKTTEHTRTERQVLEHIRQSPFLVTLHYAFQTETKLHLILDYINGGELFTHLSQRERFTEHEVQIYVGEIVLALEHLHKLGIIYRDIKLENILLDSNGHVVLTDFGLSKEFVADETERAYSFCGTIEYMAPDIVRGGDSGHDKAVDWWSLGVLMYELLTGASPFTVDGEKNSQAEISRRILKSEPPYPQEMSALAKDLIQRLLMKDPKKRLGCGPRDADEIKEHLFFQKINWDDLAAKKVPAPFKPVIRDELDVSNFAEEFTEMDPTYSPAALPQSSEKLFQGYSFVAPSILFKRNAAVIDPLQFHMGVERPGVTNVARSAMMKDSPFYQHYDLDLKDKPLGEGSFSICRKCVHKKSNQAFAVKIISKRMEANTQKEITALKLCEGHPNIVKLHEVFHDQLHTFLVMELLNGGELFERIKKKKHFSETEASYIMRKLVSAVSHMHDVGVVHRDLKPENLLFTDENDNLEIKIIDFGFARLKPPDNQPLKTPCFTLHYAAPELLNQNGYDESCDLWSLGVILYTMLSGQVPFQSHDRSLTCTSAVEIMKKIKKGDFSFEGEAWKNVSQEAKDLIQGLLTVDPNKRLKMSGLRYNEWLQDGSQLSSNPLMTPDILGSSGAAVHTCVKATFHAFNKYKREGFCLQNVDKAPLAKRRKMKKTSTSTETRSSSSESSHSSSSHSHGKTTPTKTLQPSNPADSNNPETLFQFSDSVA
# [8] = biological target: Death-associated protein kinase 2 (Homo sapiens) (UniProt Q9UIK4); assay: Inhibition of DAPK2 assessed as residual activity at 10 uM relative to control; outline: as §1
# [9] = biological target: MAP/microtubule affinity-regulating kinase 3 (Homo sapiens) (UniProt P27448); assay: Inhibition of MARK3 assessed as residual activity at 10 uM relative to control
# Chain of MAP/microtubule affinity-regulating kinase 3 (Homo sapiens) (P27448 whole entry, looked up): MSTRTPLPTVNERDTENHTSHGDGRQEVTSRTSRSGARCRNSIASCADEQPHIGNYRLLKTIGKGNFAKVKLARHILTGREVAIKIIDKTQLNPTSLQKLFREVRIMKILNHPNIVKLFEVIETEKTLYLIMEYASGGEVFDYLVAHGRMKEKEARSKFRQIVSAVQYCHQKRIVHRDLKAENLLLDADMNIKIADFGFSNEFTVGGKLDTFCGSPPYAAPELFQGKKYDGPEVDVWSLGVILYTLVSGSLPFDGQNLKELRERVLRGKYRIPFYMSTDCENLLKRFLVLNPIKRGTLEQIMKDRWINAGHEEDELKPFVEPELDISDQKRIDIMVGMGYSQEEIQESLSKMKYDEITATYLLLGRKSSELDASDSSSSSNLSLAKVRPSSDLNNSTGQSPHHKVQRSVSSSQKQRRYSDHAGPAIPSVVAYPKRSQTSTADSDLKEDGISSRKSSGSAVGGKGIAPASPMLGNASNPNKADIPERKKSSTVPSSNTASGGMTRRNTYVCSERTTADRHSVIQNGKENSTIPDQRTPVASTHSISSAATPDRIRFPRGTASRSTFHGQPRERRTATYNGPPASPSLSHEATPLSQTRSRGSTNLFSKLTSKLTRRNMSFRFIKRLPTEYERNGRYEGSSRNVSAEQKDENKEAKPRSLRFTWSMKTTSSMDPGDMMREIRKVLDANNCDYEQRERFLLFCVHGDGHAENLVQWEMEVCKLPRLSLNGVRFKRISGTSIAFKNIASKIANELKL
# [10] = biological target: Insulin receptor (Homo sapiens) (UniProt P06213); assay: Inhibition of INSR assessed as residual activity at 10 uM relative to control
# [11] = tested on: Brain; assay: AUClast in Swiss albino mouse brain at 1 mg/kg, iv; format: ADME, organism-based; parameters: dose 1 mg/kg, route intravenous, time 0 - last; settings: in vivo
# Outline: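 Male Swiss Albino mice, single dose given intravenously (1 mg/kg) or orally (10 mg/kg). Drug measured in plasma and brain, with AUClast taken for each. The brain/plasma ratio is based on AUClast, and oral bioavailability is derived from the IV and PO plasma data.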
# [12] = biological target: Insulin receptor-related protein (Homo sapiens) (UniProt P14616); assay: Inhibition of IRR assessed as residual activity at 1 uM
# Outline: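 Radioactivity-based enzymatic activity assay of the named kinase, run as part of a 131-kinase specificity panel at the National Centre for Protein Kinase Profiling (Dundee). Residual activity was read at the stated single inhibitor concentration.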
# [13] = biological target: Dual specificity mitogen-activated protein kinase kinase 1 (Homo sapiens) (UniProt Q02750); assay: Inhibition of MKK1 assessed as residual activity at 1 uM
# Chain of Dual specificity mitogen-activated protein kinase kinase 1 (Homo sapiens) (Q02750 whole entry): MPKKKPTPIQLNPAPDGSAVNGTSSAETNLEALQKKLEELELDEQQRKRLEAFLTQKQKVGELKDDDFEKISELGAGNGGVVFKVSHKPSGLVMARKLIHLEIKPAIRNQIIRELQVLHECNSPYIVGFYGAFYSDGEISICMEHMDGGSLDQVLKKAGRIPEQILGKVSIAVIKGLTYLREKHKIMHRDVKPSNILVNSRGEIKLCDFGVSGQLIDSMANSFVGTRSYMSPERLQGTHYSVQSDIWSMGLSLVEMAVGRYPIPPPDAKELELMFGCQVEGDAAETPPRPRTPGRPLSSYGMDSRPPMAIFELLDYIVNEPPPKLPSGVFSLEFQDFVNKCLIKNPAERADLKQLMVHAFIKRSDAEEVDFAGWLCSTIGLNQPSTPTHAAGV
smiles,measurement,setting,value
O=C(Nc1cccnc1)c1cc(-c2ccnc(F)c2)ccc1OCc1ccccc1,Activity,[1],41%
same,Activity,[2],123%
same,Activity,[3],101%
same,inhibition,[4],Active
same,Activity,[5],81%
same,Activity,[6],115%
same,Activity,[7],77%
same,Activity,[8],69%
same,Activity,[9],50%
same,Activity,[10],44%
same,AUClast,[11],708.7 ng·h/mL
same,Activity,[12],76%
same,Activity,[13],77%
